ChEMBL document CHEMBL4373711, “Development of 3,5-Dinitrophenyl-Containing 1,2,4-Triazoles and Their Trifluoromethyl Analogues as Highly Efficient Antitubercular Agents Inhibiting Decaprenylphosphoryl-β-d-ribofuranose 2'-Oxidase” (J Med Chem, 2019)
Converted amounts (≈) assume the structure as drawn. The source made the active and inactive calls. The calls are words filed in the database; no cut-off is given here.

Tests used:
[1] = system: Pichia kudriavzevii; assay: Antifungal activity against Candida krusei ATCC 6258 CCM8271 at highest concentration measured after 24 to 48 hrs by alamar blue dye based broth microdilution assay; assay type: functional, organism-based
[2] = system: Aspergillus fumigatus; assay: Antifungal activity against Aspergillus fumigatus ATCC 204305 at highest concentration measured after 24 to 48 hrs by alamar blue dye based broth microdilution assay; assay type: functional, organism-based
[3] = system: Candida albicans; assay: Antifungal activity against Candida albicans ATCC 24433 CCM 8320 at highest concentration measured after 24 to 48 hrs by alamar blue dye based broth microdilution assay; assay type: functional, organism-based
[4] = system: Escherichia coli; assay: Antibacterial activity against Escherichia coli ATCC 25922 CCM 3954 at highest concentration measured after 24 to 48 hrs by alamar blue dye based broth microdilution assay; assay type: functional, organism-based
[5] = system: Mycobacterium avium; assay: Antimycobacterial activity against Mycobacterium avium CNCTC My 330/88 after 14 days; assay type: functional; settings: CNCTC My 330/88, 336 h
Method in brief: (§1)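 M. avium was tested by microdilution in Šula's semisynthetic medium, with compounds dissolved in DMSO and serially diluted from 1000 down to 1. Inoculum was a 1.0 McFarland suspension diluted 10-5. Plates were incubated at 37 °C and read at 14 and 21 days. […] Isoniazid and rifampicin served as standards.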

[6] = system: Staphylococcus aureus; assay: Antibacterial activity against Staphylococcus aureus subsp. aureus ATCC 29213 CCM 4223 at highest concentration measured after 24 to 48 hrs by alamar blue dye based broth microdilution assay; assay type: functional, organism-based
[7] = system: Staphylococcus aureus; assay: Antibacterial activity against methicillin-resistant Staphylococcus aureus subsp. aureus ATCC 43300 CCM 4750 at highest concentration measured after 24 to 48 hrs by alamar blue dye based broth microdilution assay; assay type: functional, organism-based
[8] = system: Mycobacterium tuberculosis; assay: Antimycobacterial activity against Mycobacterium tuberculosis H37Rv CNCTC My 331/88 after 14 days; assay type: functional; settings: H37Rv CNCTC My 331/88, 336 h
Method in brief: (§2)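 M. tuberculosis strains (H37Rv and clinical MDR/XDR isolates) tested by microdilution in Šula's semisynthetic medium. Compounds were dissolved in DMSO and tested at 32 to 0.03 µM in twofold steps. Inoculum was a 1.0 McFarland suspension diluted 10-3. Plates were incubated at 37 °C and read at 14 and 21 days.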

[9] = system: Mycobacterium kansasii; assay: Antimycobacterial activity against Mycobacterium kansasii 6509/96 after 7 days; assay type: functional; settings: 6509/96, 168 h
Method in brief: (§3)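 Microdilution in Šula's semisynthetic medium; compounds in DMSO at 32–0.03 µM. Inoculum from 1.0 McFarland suspension diluted 10-4. […] Isoniazid and rifampicin as reference drugs.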

[10] = system: Candida parapsilosis; assay: Antifungal activity against Candida parapsilosis ATCC 22019 CCM 8260 at highest concentration measured after 24 to 48 hrs by alamar blue dye based broth microdilution assay; assay type: functional, organism-based
[11] = system: Trichophyton interdigitale; assay: Antifungal activity against Trichophyton interdigitale ATCC 9533 CCM 8377 at highest concentration measured after 72 to 120 hrs by alamar blue dye based broth microdilution assay; assay type: functional
[12] = system: Klebsiella pneumoniae; assay: Antibacterial activity against Klebsiella pneumoniae at highest concentration measured after 24 to 48 hrs by alamar blue dye based broth microdilution assay; assay type: functional, organism-based
[13] = system: Mycobacterium kansasii; assay: Antimycobacterial activity against Mycobacterium kansasii CNCTC My 235/80 after 7 days; assay type: functional; settings: CNCTC My 235/80, 168 h; method in brief: as §3
[14] = system: Mycobacterium avium; assay: Antimycobacterial activity against Mycobacterium avium CNCTC My 330/88 after 21 days; assay type: functional; settings: CNCTC My 330/88, 504 h; method in brief: as §1
[15] = system: Pseudomonas aeruginosa; assay: Antibacterial activity against Pseudomonas aeruginosa ATCC 27853 CCM 3955 at highest concentration measured after 24 to 48 hrs by alamar blue dye based broth microdilution assay; assay type: functional, organism-based
[16] = system: Mycobacterium kansasii; assay: Antimycobacterial activity against Mycobacterium kansasii CNCTC My 235/80 after 14 days; assay type: functional; settings: CNCTC My 235/80, 336 h; method in brief: as §3
[17] = system: Mycobacterium kansasii; assay: Antimycobacterial activity against Mycobacterium kansasii 6509/96 after 21 days; assay type: functional; settings: 6509/96, 504 h; method in brief: as §3
[18] = system: Mycobacterium kansasii; assay: Antimycobacterial activity against Mycobacterium kansasii CNCTC My 235/80 after 21 days; assay type: functional; settings: CNCTC My 235/80, 504 h; method in brief: as §3
[19] = system: Mycobacterium tuberculosis; assay: Antimycobacterial activity against Mycobacterium tuberculosis H37Rv CNCTC My 331/88 after 21 days; assay type: functional; settings: H37Rv CNCTC My 331/88, 504 h; method in brief: as §2
[20] = system: Lichtheimia corymbifera; assay: Antifungal activity against Lichtheimia corymbifera CCM 8077 at highest concentration measured after 24 to 48 hrs by alamar blue dye based broth microdilution assay; assay type: functional, organism-based
[21] = system: Staphylococcus epidermidis; assay: Antibacterial activity against Staphylococcus epidermidis at highest concentration measured after 24 to 48 hrs by alamar blue dye based broth microdilution assay; assay type: functional, organism-based
[22] = system: Enterococcus faecalis; assay: Antibacterial activity against Enterococcus faecalis ATCC 29212 CCM 4224 at highest concentration measured after 24 to 48 hrs by alamar blue dye based broth microdilution assay; assay type: functional, organism-based
[23] = system: Candida tropicalis; assay: Antifungal activity against Candida tropicalis ATCC 750 CCM 8264 at highest concentration measured after 24 to 48 hrs by alamar blue dye based broth microdilution assay; assay type: functional, organism-based
[24] = system: Serratia marcescens; assay: Antibacterial activity against Serratia marcescens at highest concentration measured after 24 to 48 hrs by alamar blue dye based broth microdilution assay; assay type: functional, organism-based
[25] = system: Mycobacterium kansasii; assay: Antimycobacterial activity against Mycobacterium kansasii 6509/96 after 14 days; assay type: functional; settings: 6509/96, 336 h; method in brief: as §3
[26] = system: Aspergillus flavus; assay: Antifungal activity against Aspergillus flavus CCM 8363 at highest concentration measured after 24 to 48 hrs by alamar blue dye based broth microdilution assay; assay type: functional, organism-based

| Structure (SMILES) | Activity [1] | Activity [2] | Activity [3] | Activity [4] | MIC99 [5] [µM] | Activity [6] | Activity [7] | MIC99 [8] [µM] | MIC99 [9] [µM] | Activity [10] | Activity [11] | Activity [12] | MIC99 [13] [µM] | MIC99 [14] [µM] | Activity [15] | MIC99 [16] [µM] | MIC99 [17] [µM] | MIC99 [18] [µM] | MIC99 [19] [µM] | Activity [20] | further results |
| --- | --- | --- | --- | --- | --- | --- | --- | --- | --- | --- | --- | --- | --- | --- | --- | --- | --- | --- | --- | --- | --- |
| COc1ccc(-c2nnc(SCc3cc([N+](=O)[O-])cc(C(F)(F)F)c3)n2Cc2ccccc2)cc1 | inactive | inactive | inactive | inactive | 250 (≈ 125 µg/mL) | inactive | inactive | 32 (≈ 16 µg/mL) | > 32 | inactive | inactive | inactive | 32 (≈ 16 µg/mL) | 250 (≈ 125 µg/mL) | inactive | > 32 | > 32 | > 32 | > 32 | inactive | Activity [21]: inactive; Activity [22]: inactive; Activity [23]: inactive; Activity [24]: inactive; MIC99 [25]: > 32 µM; Activity [26]: inactive |
| O=[N+]([O-])c1cc(Cn2c(SCc3ccccc3)nnc2-c2ccccc2)cc([N+](=O)[O-])c1 | inactive | inactive | inactive | inactive | > 1000 | inactive | inactive | 8 (≈ 3.58 µg/mL) | 8 (≈ 3.58 µg/mL) | inactive | inactive | inactive | 4 (≈ 1.79 µg/mL) | > 1000 | inactive | 8 (≈ 3.58 µg/mL) | 16 (≈ 7.16 µg/mL) | 16 (≈ 7.16 µg/mL) | 16 (≈ 7.16 µg/mL) | inactive | Activity [21]: inactive; Activity [22]: inactive; Activity [23]: inactive; Activity [24]: inactive; MIC99 [25]: 16 µM (≈ 7.16 µg/mL); Activity [26]: inactive |
| CCCCCCCCCCCCn1c(SCc2ccccc2)nnc1-c1cc([N+](=O)[O-])cc([N+](=O)[O-])c1 | inactive | inactive | inactive | inactive | 250 (≈ 131 µg/mL) | inactive | inactive | 2 (≈ 1.05 µg/mL) | 2 (≈ 1.05 µg/mL) | inactive | inactive | inactive | 2 (≈ 1.05 µg/mL) | 250 (≈ 131 µg/mL) | inactive | 4 (≈ 2.1 µg/mL) | 4 (≈ 2.1 µg/mL) | 4 (≈ 2.1 µg/mL) | 4 (≈ 2.1 µg/mL) | inactive | Activity [21]: inactive; Activity [22]: inactive; Activity [23]: inactive; Activity [24]: inactive; MIC99 [25]: 4 µM (≈ 2.1 µg/mL); Activity [26]: inactive |
| O=[N+]([O-])c1cc(CSc2nnc(-c3ccccc3)n2Cc2ccc(Cl)cc2Cl)cc([N+](=O)[O-])c1 | inactive | inactive | inactive | inactive | 250 (≈ 129 µg/mL) | inactive | inactive | > 32 | > 32 | inactive | inactive | inactive | > 32 | 250 (≈ 129 µg/mL) | inactive | > 32 | > 32 | > 32 | > 32 | inactive | Activity [21]: inactive; Activity [22]: inactive; Activity [23]: inactive; Activity [24]: inactive; MIC99 [25]: > 32 µM; Activity [26]: inactive |
| CCCCCCCCCCCCn1c(SCc2cc([N+](=O)[O-])cc([N+](=O)[O-])c2)nnc1-c1ccccc1 | inactive | inactive | inactive | inactive | 250 (≈ 131 µg/mL) | inactive | inactive | 2 (≈ 1.05 µg/mL) | 2 (≈ 1.05 µg/mL) | inactive | inactive | inactive | 2 (≈ 1.05 µg/mL) | 250 (≈ 131 µg/mL) | inactive | 2 (≈ 1.05 µg/mL) | 4 (≈ 2.1 µg/mL) | 4 (≈ 2.1 µg/mL) | 4 (≈ 2.1 µg/mL) | inactive | Activity [21]: inactive; Activity [22]: inactive; Activity [23]: inactive; Activity [24]: inactive; MIC99 [25]: 4 µM (≈ 2.1 µg/mL); Activity [26]: inactive |
| CCCCCCCCCCCc1nnc(SCc2cc([N+](=O)[O-])cc([N+](=O)[O-])c2)n1Cc1ccccc1 | inactive | inactive | inactive | inactive | 250 (≈ 131 µg/mL) | inactive | inactive | 4 (≈ 2.1 µg/mL) | 2 (≈ 1.05 µg/mL) | inactive | inactive | inactive | 2 (≈ 1.05 µg/mL) | 250 (≈ 131 µg/mL) | inactive | 4 (≈ 2.1 µg/mL) | 8 (≈ 4.21 µg/mL) | 4 (≈ 2.1 µg/mL) | 4 (≈ 2.1 µg/mL) | inactive | Activity [21]: inactive; Activity [22]: inactive; Activity [23]: inactive; Activity [24]: inactive; MIC99 [25]: 4 µM (≈ 2.1 µg/mL); Activity [26]: inactive |
| O=[N+]([O-])c1cc(CSc2nnc(-c3ccccc3)n2Cc2ccccc2)cc(C(F)(F)F)c1 | inactive | inactive | inactive | inactive | 250 (≈ 118 µg/mL) | inactive | inactive | 16 (≈ 7.53 µg/mL) | > 32 | inactive | inactive | inactive | > 32 | 250 (≈ 118 µg/mL) | inactive | > 32 | > 32 | > 32 | 32 (≈ 15.1 µg/mL) | inactive | Activity [21]: inactive; Activity [22]: inactive; Activity [23]: inactive; Activity [24]: inactive; MIC99 [25]: > 32 µM; Activity [26]: inactive |
| O=[N+]([O-])c1cc(Cn2c(SCc3ccc(Cl)c(Cl)c3)nnc2-c2ccccc2)cc([N+](=O)[O-])c1 | inactive | inactive | inactive | inactive | 250 (≈ 129 µg/mL) | inactive | inactive | 8 (≈ 4.13 µg/mL) | 8 (≈ 4.13 µg/mL) | inactive | inactive | inactive | 4 (≈ 2.07 µg/mL) | 250 (≈ 129 µg/mL) | inactive | 8 (≈ 4.13 µg/mL) | 16 (≈ 8.26 µg/mL) | 16 (≈ 8.26 µg/mL) | 16 (≈ 8.26 µg/mL) | inactive | Activity [21]: inactive; Activity [22]: inactive; Activity [23]: inactive; Activity [24]: inactive; MIC99 [25]: 16 µM (≈ 8.26 µg/mL); Activity [26]: inactive |
